Active and inactive are the calls of the source. The rule behind the calls is not given here.
Legend:
Plasmodium berghei [1] = assay: Anti-plasmodial activity against Plasmodium berghei ANKA infected in mouse assessed as suppression in blood parasitemia level at 0.048 mmol/kg/day, po administered as single dose at 24 hrs time interval from day 1 to day 3 and measured 96 hrs post infection by Giemsa staining based microscopic method relative to control; format: functional
Method in brief: (§1)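 Swiss albino mice, five per group, were infected i.v. on day 0 with 0.2 ml of 2 x 10^7 P. berghei ANKA parasitized erythrocytes. Oral dosing at 0.048 mmol/kg/day began 2 h later and repeated daily on days 1-3. The vehicle was 7% Tween and 3% ethanol in water. Giemsa smears were read on day 4 (5 fields of ~100 RBC). Suppression was taken against vehicle controls, and survival was tracked per mouse.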

Plasmodium berghei [2] = assay: Anti-plasmodial activity against Plasmodium berghei ANKA infected in mouse assessed as mean survival time at 0.048 mmol/kg/day, po administered as single dose at 24 hrs time interval from day 1 to day 3 and measured 96 hrs post infection (reference value: 4.33 +/- 0.7 day); format: functional
Erythrocyte [3] = assay: Antihemolytic activity in RBC (unknown origin) at 40 ug/ml relative to control
Erythrocyte [4] = assay: Antiinflammatory activity in RBC (unknown origin); format: functional
[5] = Acute toxicity in mouse assessed as mouse death at 150 mg/kg, po after 3 days; format: organism-based; conditions: in vivo, 72 h
Method in brief: (§2)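 Male mice, 25-30 g, six per group, fasted overnight and weighed before dosing. Compounds given as suspensions in aqueous 1% gum acacia. Five dose groups per compound. Toxicity signs, body-weight change and deaths recorded over 3 days after administration.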

PBMC [6] = assay: Cytotoxicity against human PBMC assessed as reduction in cell viability after 30 mins by Neutral red dye-based phase-contrast inverted microscopic analysis; conditions: 0.5 h
Method in brief: (§3)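 PBMC were isolated from a healthy donor by Ficoll-Hypaque density-gradient centrifugation and exposed to a range of test concentrations. Viability was scored by neutral red uptake, with retained dye taken as proportional to viable cells with intact membranes.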

[7] = Selectivity ratio of IC50 for antihemolytic activity in RBC (unknown origin) to IC50 for chloroquine resistant Plasmodium falciparum RKL9; format: functional
PBMC [8] = assay: Cytotoxicity against human PBMC assessed as reduction in cell viability at 6.25 ug/ml after 30 mins by Neutral red dye-based phase-contrast inverted microscopic analysis relative to control; conditions: 0.5 h; method in brief: as §3
Erythrocyte [9] = assay: Antihemolytic activity in RBC (unknown origin) relative to control
PBMC [10] = assay: Cytotoxicity against human PBMC assessed as reduction in cell viability at 100 ug/ml after 30 mins by Neutral red dye-based phase-contrast inverted microscopic analysis relative to control; conditions: 0.5 h; method in brief: as §3
Plasmodium falciparum [11] = assay: Anti-plasmodial activity against chloroquine resistant Plasmodium falciparum RKL9 infected in human erythrocytes after 24 hrs by Giemsa staining-based method; format: functional, organism-based; conditions: RKL9, 24 h
Method in brief: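 Chloroquine-resistant RKL9 kept in continuous culture (Trager-Jensen). Parasitaemia adjusted to 1-1.5% with fresh human B(+) RBC in RPMI 1640 with 10% AB(+) serum. Two-fold serial dilutions from ethanol stock, duplicate wells, 37°C for 24 h. Giemsa smears scored as schizonts per 100 asexual parasites. Schizont maturation inhibition = 1 − Nt/Nc x 100; IC50 derived.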

Erythrocyte [12] = assay: Antiinflammatory activity in RBC (unknown origin) at 20 ug/ml relative to control
Erythrocyte [13] = assay: Antihemolytic activity in RBC (unknown origin); format: functional
[14] = Acute toxicity in mouse assessed as effect on body weight at 150 mg/kg, po after 3 days; format: organism-based; conditions: in vivo, 72 h; method in brief: as §2
[15] = Selectivity ratio of IC50 for human PBMC to IC50 for chloroquine resistant Plasmodium falciparum RKL9; format: toxicity; conditions: read-out: Ratio IC50
PBMC [16] = assay: Cytotoxicity against human PBMC assessed as reduction in cell viability at 25 ug/ml after 30 mins by Neutral red dye-based phase-contrast inverted microscopic analysis relative to control; conditions: 0.5 h; method in brief: as §3
Erythrocyte [17] = assay: Antihemolytic activity in RBC (unknown origin) at 20 ug/ml relative to control
Plasmodium berghei [18] = assay: Anti-plasmodial activity against Plasmodium berghei ANKA infected in mouse assessed as increase in mean survival time at 0.048 mmol/kg/day, po administered as single dose at 24 hrs time interval from day 1 to day 3 and measured 96 hrs post infection; format: functional, organism-based; method in brief: as §1
Erythrocyte [19] = assay: Antiinflammatory activity in RBC (unknown origin) relative to control
[20] = Acute toxicity in mouse up to 150 mg/kg, po after 3 days; format: organism-based; conditions: in vivo, 72 h; method in brief: as §2
Erythrocyte [21] = assay: Antiinflammatory activity in RBC (unknown origin) at 40 ug/ml relative to control
Plasmodium falciparum [22] = assay: Potency index, ratio of chloroquine phosphate IC50 to compound IC50 for anti-plasmodial activity against chloroquine resistant Plasmodium falciparum RKL9 infected in human erythrocytes; format: functional
[23] = Selectivity ratio of IC50 for antiinflammatory activity in RBC (unknown origin) to IC50 for chloroquine resistant Plasmodium falciparum RKL9; format: functional

SMILES: COc1ccc(-c2nn(-c3ccccc3)cc2C(=O)N/N=C/c2ccncc2)cc1
- Activity (Plasmodium berghei [1]): 79.31%
- MST (Plasmodium berghei [2]): 8.83 days

SMILES: COc1ccc(-c2nn(-c3ccccc3)cc2C(=O)NNC(C)=O)cc1
- Activity (Plasmodium berghei [1]): 63.21%
- MST (Plasmodium berghei [2]): 6.66 days

SMILES: COc1ccc(-c2nn(-c3ccccc3)cc2C(=O)N/N=C/c2cc(OC)c(OC)c(OC)c2)cc1
- Activity (Erythrocyte [3]): 97.8%
- Activity (Erythrocyte [4]): 29.69%
- Activity [5]: Non-Toxic
- IC50 (PBMC [6]): 31.2 µM
- Activity (Plasmodium berghei [1]): 93.1%
- Ratio IC50 [7]: 1700
- Activity (PBMC [8]): 43%
- IC50 (Erythrocyte [9]): 121 µM
- Activity (PBMC [10]): 77.93%
- IC50 (Plasmodium falciparum [11]): 0.0398 µM
- Activity (Erythrocyte [12]): 17.52%
- Activity (Erythrocyte [13]): 41%
- Activity [14]: Non-Toxic
- selectivity ratio [15]: 783
- Activity (PBMC [16]): 60%
- Activity (Erythrocyte [17]): 85%
- Activity (Plasmodium berghei [18]): Active
- IC50 (Erythrocyte [19]): 52.5 µM
- Activity [20]: Non-Toxic
- Activity (Erythrocyte [21]): 5.34%

SMILES: COc1ccc(-c2nn(-c3ccccc3)cc2C(=O)N/N=C/c2ccc(F)cc2)cc1
- Activity (Plasmodium berghei [1]): 67.81%
- MST (Plasmodium berghei [2]): 10.5 days

SMILES: COc1ccc(-c2nn(-c3ccccc3)cc2C(=O)N/N=C/c2cccc(O)c2)cc1
- Activity (Erythrocyte [3]): 44%
- Activity (Erythrocyte [4]): 49.03%
- Activity [5]: Non-Toxic
- IC50 (PBMC [6]): 1000 µM
- Activity (Plasmodium berghei [1]): 97.7%
- Ratio IC50 (Plasmodium falciparum [22]): 13
- Activity (PBMC [8]): -19.18%
- IC50 (Erythrocyte [9]): 133 µM
- Activity (PBMC [10]): 12.78%
- IC50 (Plasmodium falciparum [11]): 0.0142 µM
- Activity (Erythrocyte [12]): 54.31%
- Activity (Erythrocyte [13]): 32%
- Activity [14]: Non-Toxic
- selectivity ratio [15]: 70000
- Activity (PBMC [16]): 54.42%
- Activity (Erythrocyte [17]): 40%
- Activity (Plasmodium berghei [18]): Active
- IC50 (Erythrocyte [19]): 16 µM
- Activity [20]: Non-Toxic
- Activity (Erythrocyte [21]): 59.58%

SMILES: COc1ccc(-c2nn(-c3ccccc3)cc2C(=O)N/N=C2/SCC(=O)N2c2ccccc2)cc1
- Activity (Plasmodium berghei [1]): 82.75%
- MST (Plasmodium berghei [2]): 12.83 days

SMILES: C=CCN1C(=O)CS/C1=N/NC(=O)c1cn(-c2ccccc2)nc1-c1ccc(OC)cc1
- Activity (Plasmodium berghei [1]): 79.31%
- MST (Plasmodium berghei [2]): 11.33 days

SMILES: COc1ccc(-c2nn(-c3ccccc3)cc2C(=O)N/N=C/c2ccccc2)cc1
- Activity (Plasmodium berghei [1]): 85.05%
- MST (Plasmodium berghei [2]): 9.33 days

SMILES: CCc1nc(N)nc(N)c1-c1ccc(Cl)cc1 [PYRIMETHAMINE]
- Activity (Plasmodium berghei [1]): 100%
- IC50 (Plasmodium falciparum [11]): 0.0125 µM
- Activity (Plasmodium berghei [18]): Active

SMILES: C=CCn1c(-c2ccc(Br)cc2)cs/c1=N/NC(=O)c1cn(-c2ccccc2)nc1-c1ccc(OC)cc1
- Activity (Erythrocyte [3]): 68%
- Activity (Erythrocyte [4]): 35.23%
- Activity [5]: Non-Toxic
- IC50 (PBMC [6]): 222 µM
- Activity (Plasmodium berghei [1]): 90.8%
- Activity (PBMC [8]): 8.46%
- IC50 (Erythrocyte [9]): 79.5 µM
- Activity (PBMC [10]): 39.93%
- IC50 (Plasmodium falciparum [11]): 0.0319 µM
- Activity (Erythrocyte [12]): 57.79%
- Activity (Erythrocyte [13]): 16%
- Activity [14]: Non-Toxic
- Activity (PBMC [16]): 16.05%
- Activity (Erythrocyte [17]): 59%
- Activity (Plasmodium berghei [18]): Active
- IC50 (Erythrocyte [19]): 13.7 µM
- Activity [20]: Non-Toxic
- Activity (Erythrocyte [21]): 80.34%

SMILES: C=CCn1c(-c2ccccc2)cs/c1=N/NC(=O)c1cn(-c2ccccc2)nc1-c1ccc(OC)cc1
- Activity (Plasmodium berghei [1]): 71.26%
- MST (Plasmodium berghei [2]): 7.33 days

SMILES: C=CCn1c(-c2cn(-c3ccccc3)nc2-c2ccc(OC)cc2)n[nH]c1=S
- Activity (Plasmodium berghei [1]): 63.21%
- MST (Plasmodium berghei [2]): 5.5 days

SMILES: COc1ccc(-c2nn(-c3ccccc3)cc2C(=O)N/N=C/c2cccs2)cc1
- Activity (Plasmodium berghei [1]): 86.2%
- MST (Plasmodium berghei [2]): 11.5 days

SMILES: CCN(CC)CCCC(C)Nc1ccnc2cc(Cl)ccc12.O=P(O)(O)O.O=P(O)(O)O (stereo not given) [CHLOROQUINE PHOSPHATE]
- Activity (Plasmodium berghei [1]): 100%
- MST (Plasmodium berghei [2]): 12.22 days

SMILES: COc1ccc(-c2nn(-c3ccccc3)cc2C(=O)NNC=O)cc1
- Activity (Plasmodium berghei [1]): 70.11%
- MST (Plasmodium berghei [2]): 6.66 days

SMILES: C=CCNC(=S)NNC(=O)c1cn(-c2ccccc2)nc1-c1ccc(OC)cc1
- Activity (Plasmodium berghei [1]): 70.11%
- MST (Plasmodium berghei [2]): 6.66 days

SMILES: COc1ccc(-c2nn(-c3ccccc3)cc2C(=O)N/N=c2/scc(-c3ccc(Br)cc3)n2-c2ccccc2)cc1
- Activity (Plasmodium berghei [1]): 81.6%
- MST (Plasmodium berghei [2]): 11.66 days

SMILES: COc1ccc(-c2nn(-c3ccccc3)cc2C(=O)N/N=c2/scc(-c3ccccc3)n2-c2ccccc2)cc1
- Activity (Erythrocyte [3]): 99.8%
- Ratio IC50 [23]: 71
- Activity (Erythrocyte [4]): 56.11%
- Activity [5]: Non-Toxic
- IC50 (PBMC [6]): 190 µM
- Activity (Plasmodium berghei [1]): 97.7%
- Activity (PBMC [8]): -6.2%
- IC50 (Erythrocyte [9]): 138 µM
- Activity (PBMC [10]): 48.27%
- IC50 (Plasmodium falciparum [11]): 0.0492 µM
- Activity (Erythrocyte [12]): 81.19%
- Activity (Erythrocyte [13]): 41%
- Activity [14]: Non-Toxic
- Activity (PBMC [16]): -1.63%
- Activity (Erythrocyte [17]): 79%
- Activity (Plasmodium berghei [18]): Active
- IC50 (Erythrocyte [19]): 3.49 µM
- Activity [20]: Non-Toxic
- Activity (Erythrocyte [21]): 106.28%

SMILES: COc1ccc(-c2nn(-c3ccccc3)cc2-c2n[nH]c(=S)n2-c2ccccc2)cc1
- Activity (Plasmodium berghei [1]): 73.56%
- MST (Plasmodium berghei [2]): 7.66 days

SMILES: COc1ccc(-c2nn(-c3ccccc3)cc2C(=O)NNC(=S)Nc2ccccc2)cc1
- Activity (Plasmodium berghei [1]): 73.56%
- MST (Plasmodium berghei [2]): 6.66 days
